According to ChEMBL document CHEMBL1144026, “Synthesis and anticonvulsant evaluation of N-substituted isoquinoline AMPA receptor antagonists” (2008):
The source made the active and inactive calls. The rule behind the calls is not given here.

Tests used:
Mus musculus [1] = organism: Mus musculus; assay: Anticonvulsant activity against audiogenic clonus seizures in DBA/2 mouse after 30 mins; format: functional; conditions: DBA/2, 0.5 h
In short: (§1)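 DBA/2 mice aged 22 to 25 days, of either sex, in groups of 10. Dosed ip (0.1 mL/10 g) as a fresh solution in 50% DMSO/50% saline, or given vehicle. After 30 min, 60 s habituation under a dome, then 12–16 kHz, 109 dB sound for 60 s or until tonic extension. Seizure phase incidence and latency were scored. ED50 (≥32 animals, 95% confidence limits) by Litchfield–Wilcoxon.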

Mus musculus [2] = organism: Mus musculus; assay: Anticonvulsant activity against audiogenic tonus seizures in DBA/2 mouse after 30 mins; format: functional; conditions: DBA/2, 0.5 h; in short: as §1
Pyramidal neuron = assay: (§2) Reduction in AMPA-mediated current in CA1 pyramidal neurons of Wistar rat at 50 uM after 5 mins by patch clamp technique; format: functional
In short: (§3)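 Whole-cell patch clamp of single CA1 pyramidal neurons; pipette 1.5–3 MΩ, K-gluconate-based intracellular solution. (S)-AMPA 5 μM pulsed for 5 s by fast solution changer; test agent bath-perfused 5 min. Peak amplitude minus baseline and current duration from ≥3 consecutive responses per neuron, control vs drug; unpaired t test per neuron, Wilcoxon matched pairs across neurons.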

[3] = as §2; format: functional, Pyramidal neuron; parameters: scale not given: the % may be the effect or the level left; in short: as §3

SMILES	ED50 (Mus musculus [1])	ED50 (Mus musculus [2])	Activity (Pyramidal neuron)	Activity [3]
COc1cc2c(cc1OC)C(c1ccc(F)cc1)N(C(=O)C(=O)N1CCOCC1)CC2 (stereo unspecified)	> 100 µmol/kg	90.2 µmol/kg		
COc1cc2c(cc1OC)C(c1ccc(F)cc1)N(C(=O)C(=O)N1CCCC1)CC2 (stereo unspecified)	> 100 µmol/kg	73 µmol/kg		
COc1cc2c(cc1OC)C(c1ccc(Br)cc1)N(C(=O)C(=O)N1CCCC1)CC2 (stereo unspecified)	89.2 µmol/kg	45.4 µmol/kg		
CCN(CC)C(=O)C(=O)N1CCc2cc(OC)c(OC)cc2C1c1ccc(Br)cc1 (stereo unspecified)	> 100 µmol/kg	> 100 µmol/kg		
CCN(CC)C(=O)C(=O)N1CCc2cc(OC)c(OC)cc2C1c1ccc(Cl)cc1 (stereo unspecified)	75.9 µmol/kg	67.7 µmol/kg		
COc1cc2c(cc1OC)C(c1ccc(Br)cc1)N(C(=O)CN1CCCCC1)CC2 (stereo unspecified)	12.7 µmol/kg	8.17 µmol/kg		
COc1cc2c(cc1OC)C(c1ccc(Cl)cc1)N(C(=O)C(=O)N1CCOCC1)CC2 (stereo unspecified)	91 µmol/kg	46.9 µmol/kg		
CC1=NN=C(c2ccc(N)cc2)c2cc3c(cc2C1)OCO3			Active	
COc1cc2c(cc1OC)C(c1ccc(Cl)cc1)N(C(=O)C(=O)N1CCCCC1)CC2 (stereo unspecified)	88.4 µmol/kg	65.3 µmol/kg		
COc1cc2c(cc1OC)C(c1ccccc1)N(C(=O)C(=O)N1CCCC1)CC2 (stereo unspecified)	> 100 µmol/kg	54.6 µmol/kg		
COc1cc2c(cc1OC)C(c1ccc(F)cc1)N(C(=O)C(=O)N1CCCCC1)CC2 (stereo unspecified)	44.6 µmol/kg	38.7 µmol/kg		60%
COc1cc2c(cc1OC)C(c1ccccc1)N(C(=O)C(=O)N1CCOCC1)CC2 (stereo unspecified)	> 100 µmol/kg	72.1 µmol/kg		
CCN(CC)C(=O)C(=O)N1CCc2cc(OC)c(OC)cc2C1c1ccc(F)cc1 (stereo unspecified)	> 100 µmol/kg	> 100 µmol/kg		
COc1cc2c(cc1OC)C(c1ccccc1)N(C(=O)C(=O)N1CCCCC1)CC2 (stereo unspecified)	98.1 µmol/kg	55.3 µmol/kg		
CCN(CC)C(=O)C(=O)N1CCc2cc(OC)c(OC)cc2C1c1ccccc1 (stereo unspecified)	65.1 µmol/kg	53.3 µmol/kg		
COc1cc2c(cc1OC)C(c1ccc(Br)cc1)N(C(=O)C(=O)N1CCOCC1)CC2 (stereo unspecified)	> 100 µmol/kg	> 100 µmol/kg		
COc1cc2c(cc1OC)C(c1ccc(Br)cc1)N(C(=O)C(=O)N1CCCCC1)CC2 (stereo unspecified)	60.5 µmol/kg	41.6 µmol/kg		
COc1cc2c(cc1OC)C(c1ccc(Cl)cc1)N(C(=O)C(=O)N1CCCC1)CC2 (stereo unspecified)	58.1 µmol/kg	37.2 µmol/kg		
